For 23 compounds, Ki and Ratio Ki results are on record in ChEMBL document CHEMBL1152507, “An extended study of dimeric phenyl tropanes” (Bioorg Med Chem, 2009).

Structures are written as SMILES.

For experiment [1], the target named is Sodium-dependent noradrenaline transporter (Homo sapiens, UniProt P23975). Description: Displacement of [125I]methyl 3-(4-iodophenyl)-8-methyl-8-aza-bicyclo[3.2.1]octane-2-carboxylate from human recombinant NET expressed in african green monkey COS1 cells by liquid scintillation counting. The format is cell-based, COS-1. A digest of the protocol:
(§1)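 Membranes from COS-1 cells stably expressing cloned human transporter; cells scraped, homogenized in ice-cold 150 mM NaCl/50 mM Tris/20 mM EDTA, pelleted at 12,000g, resuspended in PBSCM, stored at -80 °C. Filtered on PEI-presoaked GF/B filters, washed thrice with ice-cold water.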
In general terms: Displacement assays read how much labelled ligand stays bound in the presence of the test substance.

The species entered for experiment [2] is Homo sapiens. Description: Selectivity ratio of Ki for human NET to Ki for human DAT.
In experiment [3] the target is Sodium-dependent serotonin transporter (Homo sapiens, UniProt P31645). Description: Displacement of [125I]methyl 3-(4-iodophenyl)-8-methyl-8-aza-bicyclo[3.2.1]octane-2-carboxylate from human recombinant SERT expressed in african green monkey COS1 cells by liquid scintillation counting. The format is cell-based, COS-1. A digest of the protocol:
as §1

Experiment [4] has as its target Sodium-dependent dopamine transporter (Homo sapiens, UniProt Q01959). Description: Displacement of [125I]methyl 3-(4-iodophenyl)-8-methyl-8-aza-bicyclo[3.2.1]octane-2-carboxylate from human recombinant DAT expressed in african green monkey COS1 cells by liquid scintillation counting. Format: cell-based, COS-1. A digest of the protocol:
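Membranes from COS-1 cells stably expressing cloned human transporter; cells scraped, homogenized in ice-cold 150 mM NaCl/50 mM Tris/20 mM EDTA, pelleted at 12,000g, resuspended in PBSCM, stored at -80 °C. 5 µg protein/well incubated with test drug and 0.1–0.25 nM 125I-radioligand for 1 h at 20 °C. Filtered on PEI-presoaked GF/B filters, washed thrice with ice-cold water.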

The species named for experiment [5] is Homo sapiens. Description: Selectivity ratio of Ki for human SERT to Ki for human DAT.

One may read the Ki as a dissociation constant, usually derived from enzyme kinetics or from competition with a known ligand.

Chain of Sodium-dependent noradrenaline transporter (P23975 whole entry): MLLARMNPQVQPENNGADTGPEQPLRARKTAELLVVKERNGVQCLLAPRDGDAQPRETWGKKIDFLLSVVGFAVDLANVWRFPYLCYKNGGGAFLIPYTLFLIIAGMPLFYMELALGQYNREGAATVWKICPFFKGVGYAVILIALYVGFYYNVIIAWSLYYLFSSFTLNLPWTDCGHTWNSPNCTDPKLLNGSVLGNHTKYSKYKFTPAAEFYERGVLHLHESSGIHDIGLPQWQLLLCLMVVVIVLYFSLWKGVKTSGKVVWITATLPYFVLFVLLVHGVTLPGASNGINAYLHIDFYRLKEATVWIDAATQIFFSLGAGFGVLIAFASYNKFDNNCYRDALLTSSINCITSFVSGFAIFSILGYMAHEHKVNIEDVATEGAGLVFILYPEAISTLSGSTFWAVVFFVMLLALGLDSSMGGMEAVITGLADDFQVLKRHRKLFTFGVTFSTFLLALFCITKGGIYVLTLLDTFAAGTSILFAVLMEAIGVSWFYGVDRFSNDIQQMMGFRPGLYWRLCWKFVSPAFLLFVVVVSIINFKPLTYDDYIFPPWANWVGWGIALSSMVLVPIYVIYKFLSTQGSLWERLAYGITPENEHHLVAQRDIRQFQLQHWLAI
Chain of Sodium-dependent dopamine transporter (Q01959 whole entry): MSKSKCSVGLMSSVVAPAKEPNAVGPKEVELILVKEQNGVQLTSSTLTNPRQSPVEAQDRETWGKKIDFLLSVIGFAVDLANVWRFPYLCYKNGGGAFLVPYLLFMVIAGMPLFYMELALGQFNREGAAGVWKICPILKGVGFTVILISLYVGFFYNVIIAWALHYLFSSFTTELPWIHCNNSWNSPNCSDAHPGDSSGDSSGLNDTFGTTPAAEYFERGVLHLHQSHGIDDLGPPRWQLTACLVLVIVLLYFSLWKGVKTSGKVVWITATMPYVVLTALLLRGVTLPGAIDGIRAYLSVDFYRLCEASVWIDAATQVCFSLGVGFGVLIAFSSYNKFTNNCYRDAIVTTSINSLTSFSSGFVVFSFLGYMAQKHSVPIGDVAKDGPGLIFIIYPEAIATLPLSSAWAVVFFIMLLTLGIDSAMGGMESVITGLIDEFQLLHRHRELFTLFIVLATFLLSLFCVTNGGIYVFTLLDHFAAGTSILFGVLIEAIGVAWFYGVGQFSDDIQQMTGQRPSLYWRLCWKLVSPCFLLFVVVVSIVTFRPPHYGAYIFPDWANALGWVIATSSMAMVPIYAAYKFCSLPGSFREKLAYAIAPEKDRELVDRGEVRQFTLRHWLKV
Chain of Sodium-dependent serotonin transporter (P31645 whole entry): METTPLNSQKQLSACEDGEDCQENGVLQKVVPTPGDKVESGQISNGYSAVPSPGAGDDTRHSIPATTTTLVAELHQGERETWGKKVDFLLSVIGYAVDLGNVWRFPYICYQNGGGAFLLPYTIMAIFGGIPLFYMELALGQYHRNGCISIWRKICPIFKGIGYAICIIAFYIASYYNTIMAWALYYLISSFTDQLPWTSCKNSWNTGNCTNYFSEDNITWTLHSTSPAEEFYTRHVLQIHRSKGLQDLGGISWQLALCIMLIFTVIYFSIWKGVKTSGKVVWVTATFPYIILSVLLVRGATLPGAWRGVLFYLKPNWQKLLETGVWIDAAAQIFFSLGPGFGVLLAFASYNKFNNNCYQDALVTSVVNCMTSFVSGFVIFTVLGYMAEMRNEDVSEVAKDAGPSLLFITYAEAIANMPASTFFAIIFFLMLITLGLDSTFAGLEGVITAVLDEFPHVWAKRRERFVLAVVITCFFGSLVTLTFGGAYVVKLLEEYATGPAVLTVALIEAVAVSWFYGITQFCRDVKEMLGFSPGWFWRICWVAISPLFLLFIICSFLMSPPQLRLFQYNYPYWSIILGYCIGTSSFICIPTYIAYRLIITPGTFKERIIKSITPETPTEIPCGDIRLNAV

Consider `COC(=O)[C@@H]1C2CCC(C[C@@H]1c1ccc(I)cc1)N2C` (stereo partly specified), for which the Ki is 19 nM in experiment [1], 4.2 nM in experiment [3] and 3.9 nM in experiment [4]. The Ratio Ki in experiment [2] worked out at 4.9; in experiment [5] it was 1.1.
Consider `CN1C2CCC1[C@@H](C(=O)Nc1ccc(CCNC(=O)[C@H]3C4CCC(C[C@@H]3c3ccc(Cl)cc3)N4C)cc1)[C@@H](c1ccc(Cl)cc1)C2` (stereo partly specified), for which the Ki was 180 nM in experiment [1], 2600 nM in experiment [3] and 6.6 nM in experiment [4]. Moreover, the figures for the Ratio Ki in experiment [2] and in experiment [5] were 27 and 390, respectively.
For the compound `COC(=O)[C@@H]1C2CCC(C[C@@H]1c1ccc(Cl)cc1)N2C` (stereo partly specified), the Ki in experiment [4] worked out at 2.7 nM.
As to `CN1C2CCC1[C@@H](C(=O)Nc1ccc(CNC(=O)[C@H]3C4CCC(C[C@@H]3c3ccc(-c5ccsc5)cc3)N4C)cc1)[C@@H](c1ccc(-c3ccsc3)cc1)C2` (stereo partly specified), the inhibition constant (Ki) in experiment [1] came to 2700 nM; in experiment [3] it was 730 nM; in experiment [4], 800 nM. The Ratio Ki in experiment [2] amounted to 3.4; in experiment [5], 0.92.
In the case of `CN1C2CCC1[C@@H](C(=O)N[C@H]1CC[C@H](NC(=O)[C@H]3C4CCC(C[C@@H]3c3ccc(Cl)cc3)N4C)CC1)[C@@H](c1ccc(Cl)cc1)C2`, the Ki in experiment [1] worked out at 4900 nM; in experiment [3], 4000 nM; in experiment [4] it was 890 nM. The Ratio Ki came to 5.5 in experiment [2] and 4.6 in experiment [5].
The like results for `CN1C2CCC1[C@@H](C(=O)Nc1ccc(NC(=O)[C@H]3C4CCC(C[C@@H]3c3ccc(Cl)cc3)N4C)cc1)[C@@H](c1ccc(Cl)cc1)C2` were, in that order, 5400 nM, 3200 nM, 690 nM, 7.8 and 4.6.
The corresponding values for `CN1C2CCC1[C@@H](C(=O)OCc1cn(CCCCCCCOC(=O)[C@H]3C4CCC(C[C@@H]3c3ccc(Cl)cc3)N4C)nn1)[C@@H](c1ccc(Cl)cc1)C2` (stereo partly specified) are 20 nM, 3.5 nM, 3.9 nM, 5.1 and 0.89.
As for `CN1C2CCC1[C@@H](C(=O)NCCCCCCNC(=O)[C@H]1C3CCC(C[C@@H]1c1ccc(-c4ccsc4)cc1)N3C)[C@@H](c1ccc(-c3ccsc3)cc1)C2`, the Ki in experiment [1] is 2200 nM; in experiment [3], 2100 nM; in experiment [4] it was 540 nM. The Ratio Ki in experiment [2] and in experiment [5] was 4 each time.
On to `CN1C2CCC1[C@@H](C(=O)N[C@H]1CC[C@H](NC(=O)[C@H]3C4CCC(C[C@@H]3c3ccc(-c5ccsc5)cc3)N4C)CC1)[C@@H](c1ccc(-c3ccsc3)cc1)C2`, for which the Ki in experiment [1] was determined as 5000 nM; in experiment [3], 810 nM; in experiment [4], 1300 nM. The Ratio Ki in experiment [2] turned out to be 3.8; in experiment [5], 0.62.
Turning to `CN1C2CCC1[C@@H](C(=O)Nc1ccc(NC(=O)[C@H]3C4CCC(C[C@@H]3c3ccc(-c5ccsc5)cc3)N4C)cc1)[C@@H](c1ccc(-c3ccsc3)cc1)C2`, the inhibition constant Ki in experiment [1] was determined as 1900 nM; in experiment [3], 270 nM; in experiment [4] it was 210 nM. Also, the values for the Ratio Ki in experiment [2] and in experiment [5] were 9.4 and 1.3, respectively.
As to `CN1C2CCC1[C@@H](C(=O)NCc1ccc(CNC(=O)[C@H]3C4CCC(C[C@@H]3c3ccc(-c5ccsc5)cc3)N4C)cc1)[C@@H](c1ccc(-c3ccsc3)cc1)C2`, the Ki in experiment [1] was found to be 620 nM; in experiment [3] it was 160 nM; in experiment [4], 93 nM. The Ratio Ki in experiment [2] is 6.7; in experiment [5] it was 1.7.
`CN1C2CCC1[C@@H](C(=O)NCc1cccc(CNC(=O)[C@H]3C4CCC(C[C@@H]3c3ccc(-c5ccsc5)cc3)N4C)c1)[C@@H](c1ccc(-c3ccsc3)cc1)C2`: the Ki in experiment [1] was 1200 nM; in experiment [3] it was 860 nM; in experiment [4], 230 nM. Besides, the values for the Ratio Ki in experiment [2] and in experiment [5] were 5.1 and 3.7, respectively.
The corresponding values for `CN1C2CCC1[C@@H](C(=O)Nc1ccc(CCNC(=O)[C@H]3C4CCC(C[C@@H]3c3ccc(-c5ccsc5)cc3)N4C)cc1)[C@@H](c1ccc(-c3ccsc3)cc1)C2` (stereo partly specified) are 3300 nM, 340 nM, 710 nM, 4.6 and 0.48.
Regarding `CN1C2CCC1[C@@H](C(=O)NCCC1CCN(C(=O)[C@H]3C4CCC(C[C@@H]3c3ccc(Cl)cc3)N4C)CC1)[C@@H](c1ccc(Cl)cc1)C2` (stereo partly specified), the Ki was found to be 440 nM in experiment [1], 2500 nM in experiment [3] and 180 nM in experiment [4]. Besides, the Ratio Ki in experiment [2] was determined as 2.5; in experiment [5] it was 14.
With `CN1C2CCC1[C@@H](C(=O)Nc1ccc(CNC(=O)[C@H]3C4CCC(C[C@@H]3c3ccc(Cl)cc3)N4C)cc1)[C@@H](c1ccc(Cl)cc1)C2` (stereo partly specified), the Ki stood at 810 nM in experiment [1], 1500 nM in experiment [3] and 21 nM in experiment [4]. Moreover, the Ratio Ki amounted to 39 in experiment [2] and 74 in experiment [5].
Consider `CN1C2CCC1[C@@H](C(=O)OCc1cn(CCCCCCOC(=O)[C@H]3C4CCC(C[C@@H]3c3ccc(Cl)cc3)N4C)nn1)[C@@H](c1ccc(Cl)cc1)C2` (stereo partly specified), for which the values for the Ki in experiment [1], in experiment [3] and in experiment [4] were 8.5 nM, 0.86 nM and 1 nM, respectively. Moreover, the Ratio Ki came to 8.5 in experiment [2] and 0.86 in experiment [5].
In the case of `CN1C2CCC1[C@@H](C(=O)NCc1ccc(CCNC(=O)[C@H]3C4CCC(C[C@@H]3c3ccc(-c5ccsc5)cc3)N4C)cc1)[C@@H](c1ccc(-c3ccsc3)cc1)C2` (stereo partly specified), the Ki in experiment [1] was determined as 1300 nM; in experiment [3], 62 nM; in experiment [4] it was 160 nM. For the same compound, the Ratio Ki was 8.2 in experiment [2] and 0.38 in experiment [5].
As to `CN1C2CCC1[C@@H](C(=O)NCc1ccc(CCNC(=O)[C@H]3C4CCC(C[C@@H]3c3ccc(Cl)cc3)N4C)cc1)[C@@H](c1ccc(Cl)cc1)C2` (stereo partly specified), the Ki is 100 nM in experiment [1], 65 nM in experiment [3] and 20 nM in experiment [4]. Further, the results for the Ratio Ki in experiment [2] and in experiment [5] were 5.2 and 3.3, respectively.
The corresponding values for `CN1C2CCC1[C@@H](C(=O)NCCCCCCCCCCNC(=O)[C@H]1C3CCC(C[C@@H]1c1ccc(-c4ccsc4)cc1)N3C)[C@@H](c1ccc(-c3ccsc3)cc1)C2` are 1500 nM, 250 nM, 350 nM, 4.4 and 0.72.
In the case of `CN1C2CCC1[C@@H](C(=O)NCCCCCCCCNC(=O)[C@H]1C3CCC(C[C@@H]1c1ccc(-c4ccsc4)cc1)N3C)[C@@H](c1ccc(-c3ccsc3)cc1)C2`, the Ki in experiment [1] was 1700 nM; in experiment [3], 470 nM; in experiment [4], 690 nM. Further, the Ratio Ki in experiment [2] came to 2.4; in experiment [5] it was 0.68.
For the compound `CN1C2CCC1[C@@H](C(=O)OCCCCCn1ccnn1)[C@@H](c1ccc(Cl)cc1)C2` (stereo partly specified), the Ki in experiment [1] was determined as 380 nM; in experiment [3], 20 nM; in experiment [4], 5.5 nM. Further, the Ratio Ki was found to be 69 in experiment [2] and 3.6 in experiment [5].
The corresponding values for `CN1C2CCC1[C@@H](C(=O)OCc1cn(CCOC(=O)[C@H]3C4CCC(C[C@@H]3c3ccc(Cl)cc3)N4C)nn1)[C@@H](c1ccc(Cl)cc1)C2` (stereo partly specified) are 120 nM, 27 nM, 16 nM, 7.3 and 1.6.
As to `COC(=O)[C@@H]1C2CCC(C[C@@H]1c1ccc(-c3ccsc3)cc1)N2C` (stereo partly specified), the figures for the Ki in experiment [1], in experiment [3] and in experiment [4] were 26 nM, 0.58 nM and 2.5 nM, respectively. For the same compound, the Ratio Ki in experiment [2] came to 10; in experiment [5] it was 0.24.
